# Data as given in PubChem BioAssay AID493176 (Broad Institute, 2011).
# Records with an inconclusive call do not appear. The source made the active and inactive calls.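 Rule for the calls: active = every replicate test active, with falling luminescence and half-maximal potency within ten times the top tested dose; inconclusive = tests disagree, or partial flat loss or unreliable fit; inactive = all tests inactive, flat or rising signal or weak potency.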
# Test system: HMLE_shECad viability, CellTiter-Glo luminescence, 72 h
# Assay: killing of breast cancer stem-like cells, dose response, cell-based, HMLE_shECad, CellTiter-Glo luminescence, dry powder, set 3 (AID 493176)
# Conditions: not given
# Outline: (§1)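 Material: E-cadherin-knockdown HMLE cells (HMLE_shECad), CSC-like | Amount: 2000 cells/well | Buffer or medium: Serum-free CSC medium | Doses: Pin-transferred compounds | Times: ≥4 h adherence, ~70-74 h compound exposure, 37 °C, 5% CO2 | Detection: CellTiter-Glo luminescence, reagent diluted 1:3 in PBS | Measure: Cell viability derived from luminescence signal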
row,SMILES,AC50 [µM]
1,O=C(Nc1ccccc1N1CCCC1)c1cccc(-c2cc3ccccc3oc2=O)c1,10
2,Cc1cc(C)nc(NC(=O)/C=C/c2cccs2)c1,5.95
3,Cc1ccc2nc(NC(=O)c3cccc(-c4cc5ccccc5oc4=O)c3)sc2c1,5.37
4,CCCCCCc1cc2cc(S(=O)(=O)c3ccc(Cl)cc3)c(=O)oc2cc1O,2.2
5,CC(=O)c1cccc(NS(=O)(=O)c2cc(-c3cnc(C4CC4)o3)ccc2C)c1,1.02
6,Cc1csc(NC(=O)c2ccc(COc3ccccc3)o2)n1,12.3
7,CC(C)(C)c1ccc2c(c1)OC(C(=O)NN=Cc1ccc[nH]1)CO2 (mixture of isomers),2.21
8,CC(C)c1ccc(/C=C/C(=O)NC2=NCCS2)cc1,7.96
9,CC(C)CC(=O)NC(NC(=S)Nc1sc2c(c1C#N)CCCC2)C(Cl)(Cl)Cl (stereo unspecified),0.619
10,O=C(COc1ccc(Cl)cc1Cl)N/N=C/c1ccc[nH]1,5.91
11,CN(c1ccccc1)S(=O)(=O)c1ccc(-c2ccccc2)cc1,12.7
12,C/C(=N\NC(=O)c1cc(-c2cccc([N+](=O)[O-])c2)n[nH]1)c1ccccc1O,8.72
13,CCN1C(=O)/C(=C\N2CCN(c3cccc(Cl)c3)CC2)SC1=S,4.92
14,Cc1onc(-c2ccccc2)c1C(=O)Nc1sc2c(c1C#N)CCC(C)C2 (stereo unspecified),7.81
15,Nc1cc(Cl)ccc1Oc1ccc2ccccc2c1,10.5

# Test system: not listed separately
# Assay: as above
# Conditions: HMLE_shECad viability, CellTiter-Glo luminescence, 72 h; at 19.5 µM (top of the series)
# Outline: as §1
row,SMILES,"activity change, negative = inhibition"
1,O=C(c1ccccc1)c1coc2ccc(O)c(Br)c12,1.46% (inactive)
